NS3 helicase inh: HCV NS3 helicase inhibition; NS3 helicase DNA unwinding, Cy5 molecular beacon fluorescence; 290,000 compounds, 0.56% hits; inhibition, % at 10.9 µM;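 active means inhibition above the mean of all tested compounds plus 3 SD, set per campaign, cut at about 35% in these data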
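Assay system – hepatitis C virus NS3 helicase domain fragment enzyme · Buffer or medium – MOPS pH 6.5, MgCl2, DTT, Tween20, BSA · Reagent – Cy5/quencher beacon DNA duplex and ATP to start · Compound – single 10.9 µM dose · Timing – 1 h at 25 °C · Technique – Cy5 beacon fluorescence read at start and 1 h · Measure – % inhibition of unwinding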
MEKK2wt PB1 HTS: raises or lowers MEK5 binding to wildtype human MEKK2 PB1 domain; Q9Y2U5; bead flow cytometry, Alexa488-MEK5 binding to MEKK2 WT; actives lie on both sides; binding response (% of control), % at 10 µM; 290,000 compounds, 1.1% hits; AID 1531; in the data active means binding response below about 67% or above about 130%
MEKK2mut PB1 HTS: signal of MEK5 binding to mutant human MEKK2 PB1 domain; bead flow cytometry, Alexa488-MEK5 binding to MEKK2 mutant; percent response, % at 10 µM; 290,000 compounds, 0.35% hits; in the data active means percent response above about 24%, passing the limit was not always enough
T cruzi inh: T. cruzi replication inhibition | T. cruzi beta-gal in NIH3T3, luminescence, 90 h | inhibition, % (test concentration not listed) | 300,000 compounds, 1.4% hits | AID 1885;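 active means mean inhibition across valid replicates above about 55%, limit read from the data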;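 further: signal also drops with host cell toxicity which is not excluded here; higher percent means less beta-gal luminescence so fewer parasites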
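Material: NIH/3T3 host cells with β-galactosidase reporter T. cruzi; Input: 5,000 host fibroblasts per well; Medium: DMEM, 2% fetal bovine serum; Compound: 50 nL DMSO compound solution per well; Schedule: 3 h host attachment, then at least 90 h co-culture; Detection: luminescent β-galactosidase signal after 60 min lysis.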
FID counter: displaces DNA intercalator in HCV helicase counter-screen. DNA fluorescent intercalator displacement, fluorescence. inhibition, % at 7.9 µM. 290,000 compounds, 0.17% hits; in the data active means inhibition above about 37%;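 further: higher means more ethidium bromide displaced from hairpin DNA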
MEKK3 PB1 HTS: raises or lowers MEK5 binding to the human MEKK3 PB1 domain | Q99759 | bead-based flow cytometry, Alexa488-MEK5 binding to MEKK3; actives lie on both sides; 0 = blocked by unlabeled MEK5, 100 = vehicle | binding response (% of control), % at 10 µM | 290,000 compounds, 1.4% hits;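 active means binding response more than 3 SD above or below the average of its plate-row segment, actives on both sides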;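 further: Alexa488 bead fluorescence after subtracting the streptavidin-only scavenger bead signal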
Target sequence (Q99759 whole entry, looked up, the tested form may be a part): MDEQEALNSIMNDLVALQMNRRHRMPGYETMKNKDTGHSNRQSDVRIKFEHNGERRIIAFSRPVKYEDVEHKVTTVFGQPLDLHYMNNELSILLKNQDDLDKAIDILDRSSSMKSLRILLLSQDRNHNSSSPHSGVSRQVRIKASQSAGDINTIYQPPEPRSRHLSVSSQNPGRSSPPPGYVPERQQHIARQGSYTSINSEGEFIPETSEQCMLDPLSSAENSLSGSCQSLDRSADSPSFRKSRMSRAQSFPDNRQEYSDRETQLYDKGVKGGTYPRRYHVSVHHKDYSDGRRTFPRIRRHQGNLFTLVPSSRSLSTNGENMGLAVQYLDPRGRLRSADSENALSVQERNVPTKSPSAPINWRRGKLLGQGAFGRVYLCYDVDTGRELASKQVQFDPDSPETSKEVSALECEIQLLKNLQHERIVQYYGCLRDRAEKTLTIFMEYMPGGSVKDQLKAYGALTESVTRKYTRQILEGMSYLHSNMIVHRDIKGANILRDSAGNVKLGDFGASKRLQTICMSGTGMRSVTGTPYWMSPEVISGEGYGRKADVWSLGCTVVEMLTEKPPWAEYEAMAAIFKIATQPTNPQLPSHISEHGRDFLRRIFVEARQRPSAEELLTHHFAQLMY
MEKK2wt confirm: raises or lowers MEK5 binding to wildtype human MEKK2, retest | shares compounds with MEKK3 PB1 HTS | bead flow cytometry, Alexa488-MEK5 binding to MEKK2 WT; actives lie on both sides | binding response (% of control), % at 10 µM | 5,900 compounds, 2.4% hits; in the data active means binding response below about 16% or above about 210%; inactive means in between
MEKK2mut confirm: signal of MEK5 binding to mutant human MEKK2, retest; 5,900 compounds, 2% hits; percent response, % at 10 µM; shares compounds with MEKK3 PB1 HTS; bead flow cytometry, Alexa488-MEK5 binding to MEKK2 mutant; AID 1893; in the data active means percent response mostly above about 71%, no sharp cut-off; inactive means mostly below about 38%;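 further: higher means compound restores mutant binding toward wildtype level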
MEKK3-MEK5 inh: confirmation of inhibitors of MEK5 binding to human MEKK3. shares compounds with MEKK3 PB1 HTS. bead flow cytometry, Alexa488-MEK5 binding to MEKK3; hits give low values. binding response (% of control), % at 10 µM. 5,900 compounds, 1.8% hits. AID 1894;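 active means binding response below 72% of control, or above a set upper limit, though filed actives all read lower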
Hits are given with their value; n = inactive; u = inconclusive; x = not tested or not shown; [ ] = another dose, or the depositor's remark. An excerpt weighted towards active compounds, which were near 4.1% of everything screened.

SMILES	NS3 helicase inh	MEKK2wt PB1 HTS	MEKK2mut PB1 HTS	T cruzi inh	FID counter	MEKK3 PB1 HTS	MEKK2wt confirm	MEKK2mut confirm	MEKK3-MEK5 inh
C1CCCCCC(NCCN2CCNCC2)CCCCC1	n	158	n	n	n	n	n	n	n
O=C(NC1(C(F)(F)F)N=C(c2ccccc2)NC1=O)c1ccccc1F (stereo unspecified)	n	n	n	n	n	134	n	n	n
NS(=O)(=O)c1ccc(CCNC(=O)Cc2cccs2)cc1	n	n	n	n	n	n	x	x	x
Cc1noc(/C=C/c2cccs2)c1S(=O)(=O)N1CCC(C(=O)NCCCN2CCC(C)CC2)CC1	n	186	57	n	n	n	n	n	n
COc1ccc(Cc2nc3ccc(C(=O)N(C)C(C)c4ccon4)cc3o2)cc1 (stereo unspecified)	n	n	n	n	n	n	x	x	x
COc1ccc(C(=O)N/N=C(\c2ccccc2)c2ccccn2)cc1	n	n	n	u	n	n	x	x	x
O=C(NC1CC2CCCC(C1)N2Cc1ccccc1)C1CCCCC1 (stereo unspecified)	n	n	n	n	n	146	n	n	n
Cc1ccc(C(C)n2cc(C(=O)NCc3ccncc3)nn2)cc1 (stereo unspecified)	n	0.0[inhibitor]	n	n	n	1.0[inhibitor]	n	n	n
COc1ccc2nc3cccc(OC)c3nc2c1	n	n	n	n	n	n	x	x	x
Cc1ccccc1C1C(C#N)=C2NC(=O)c3c(sc4c3CCCCC4)N2C2=C1C(=O)CC(C)(C)C2 (stereo unspecified)	n	x	x	n	n	x	x	x	x
Cc1ccc(C)c(N2CCN(C(=O)c3ccc(CSc4nc5ccncc5[nH]4)cc3)CC2)c1	n	2.0[inhibitor]	n	n	n	1.0[inhibitor]	n	n	n
N/C(Cc1ccc([N+](=O)[O-])cc1)=N\OC(=O)COc1ccccc1Cl	n	n	n	n	n	n	x	x	x
CC1CCCCN1c1ccc(N)cc1C(N)=O (stereo unspecified)	n	n	n	n	n	n	x	x	x
COc1ccc(NC(=O)C(=O)c2cn(CC(=O)N3CCOCC3)c3ccccc23)cc1OC	n	n	n	n	n	n	x	x	x
Cc1cccc(CSc2nc3c(c(=O)[nH]2)CCC3)c1	n	n	n	n	n	134	n	n	n
CCOc1cc(C2C(C#N)=C(N)Oc3n[nH]c(-c4ccccc4)c32)ccc1O (stereo unspecified)	n	n	n	n	n	125.0	n	n	n
O=C(CSc1nncn1-c1ccccc1)Nc1cc(F)ccc1F	n	n	n	n	n	n	x	x	x
COc1ccc(Oc2nc(-c3ccccn3)nc3ccccc23)cc1	n	n	n	n	n	n	x	x	x
COC(=O)CC1C(=O)NCCN1C(=O)CSc1nnc(Nc2ccc(OC)cc2)s1 (stereo unspecified)	n	n	n	n	n	122	n	n	n
Cc1ccc2nc(N(CCCN(C)C)C(=O)c3sc4ccccc4c3Cl)sc2c1	n	155.0	n	n	n	133.0	n	n	n
CCCCCc1nnc(NC(=O)C2=COCCO2)s1	x	x	x	n	x	x	x	x	x
CCOc1cc(N2CCOCC2)c(OCC)cc1NC(=O)c1ccc(OCc2c(C)noc2C)c(OC)c1	n	n	n	n	n	131	n	n	n
c1ccc(-c2nc(NCc3cccnc3)c3ccccc3n2)cc1	n	n	n	n	n	n	x	x	x

Bioassay records deposited in PubChem BioAssay by several laboratories.
